In article PMC5598522 (Toxicology Reports, 2014):

Columns and labels:
[1] = tested on: TA1535 TA100 TA102 TA98 TA1537; test: Ames in vitro assay; format: cell-based, Salmonella
How it was run: (§1)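 Genotoxicity screens. Ames: Salmonella strains exposed to 3–3000 μg/plate with and without metabolic activation; read-out was reverse-mutation frequency. Mouse lymphoma: L5178Y/TK+ cells treated for 4 h with S9 (15.7–41.8 μg/mL), for 4 h without S9 (5.23–15.7 μg/mL), and for 24 h without S9; read-out was clone number. Micronucleus: male and female Alderly Park rats given 2000 mg/kg; micronuclei scored 24 or 48 h post-dose.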

[2] = tested on: Alderly Park (Wistar derived) rats; test: Rat micronucleus in vivo assay; details: 2000 mg/kg
How it was run: as §1

[3] = Quantitative whole body autoradiography; format: in vivo, rat; details: male rat, [3H] Ticagrelor 3 mg/kg

CCCSc1nc(N[C@@H]2C[C@H]2c2ccc(F)c(F)c2)c2nnn([C@@H]3C[C@H](OCCO)[C@@H](O)[C@H]3O)c2n1 [Ticagrelor]
Ames in vitro assay: Conclusion [1]: Negative
Ames in vitro assay: Results ([1]; 3–3000 μg/plate, with or without metabolic activation): No increased frequency of reverse mutations with or without metabolic activation
Rat micronucleus in vivo: Conclusion [2]: Negative
Rat micronucleus in vivo: Results ([2]; M&F, 24 or 48 h post-dose): No increased frequency of micronuclei at 24 or 48 h post-dose
Adrenal gland radioactivity ([3]; 5 min): 11.35 μg equivalent/g
Adrenal gland radioactivity, fold of blood value ([3]; 5 min): 5.33 fold of blood value
Blood (LSC) radioactivity ([3]; 5 min): 2.131 μg equivalent/g
Brain radioactivity ([3]; 5 min): 0.05 μg equivalent/g
Brain radioactivity, fold of blood value ([3]; 5 min): 0.02 fold of blood value
Brown fat radioactivity ([3]; 5 min): 1.35 μg equivalent/g
Brown fat radioactivity, fold of blood value ([3]; 5 min): 0.63 fold of blood value
Eye radioactivity ([3]; 5 min): 0.50 μg equivalent/g
Eye radioactivity, fold of blood value ([3]; 5 min): 0.23 fold of blood value
Heart radioactivity ([3]; 5 min): 9.15 μg equivalent/g
Heart radioactivity, fold of blood value ([3]; 5 min): 4.29 fold of blood value
Kidney radioactivity ([3]; 5 min): 10.62 μg equivalent/g
Kidney radioactivity, fold of blood value ([3]; 5 min): 4.98 fold of blood value
Liver radioactivity ([3]; 5 min): 16.11 μg equivalent/g
Liver radioactivity, fold of blood value ([3]; 5 min): 7.56 fold of blood value
Lung radioactivity ([3]; 5 min): 7.31 μg equivalent/g
Lung radioactivity, fold of blood value ([3]; 5 min): 3.43 fold of blood value
Pancreas radioactivity ([3]; 5 min): 7.35 μg equivalent/g
Pancreas radioactivity, fold of blood value ([3]; 5 min): 3.45 fold of blood value
Pituitary gland radioactivity ([3]; 5 min): 8.03 μg equivalent/g
Pituitary gland radioactivity, fold of blood value ([3]; 5 min): 3.77 fold of blood value
Salivary gland radioactivity ([3]; 5 min): 3.66 μg equivalent/g
Salivary gland radioactivity, fold of blood value ([3]; 5 min): 1.72 fold of blood value
Skeletal muscle radioactivity ([3]; 5 min): 3.15 μg equivalent/g
Skeletal muscle radioactivity, fold of blood value ([3]; 5 min): 1.48 fold of blood value
Spinal cord radioactivity ([3]; 5 min): 0.05 μg equivalent/g
Spinal cord radioactivity, fold of blood value ([3]; 5 min): 0.02 fold of blood value
Spleen radioactivity ([3]; 5 min): 4.86 μg equivalent/g
Spleen radioactivity, fold of blood value ([3]; 5 min): 2.28 fold of blood value
Stomach wall radioactivity ([3]; 5 min): 7.11 μg equivalent/g
Stomach wall radioactivity, fold of blood value ([3]; 5 min): 3.34 fold of blood value
Thymus radioactivity ([3]; 5 min): 0.99 μg equivalent/g
Thymus radioactivity, fold of blood value ([3]; 5 min): 0.46 fold of blood value
Thyroid gland radioactivity ([3]; 5 min): 7.84 μg equivalent/g
Thyroid gland radioactivity, fold of blood value ([3]; 5 min): 3.68 fold of blood value
Adrenal gland radioactivity ([3]; 0.5 h): 5.26 μg equivalent/g
Adrenal gland radioactivity, fold of blood value ([3]; 0.5 h): 5.16 fold of blood value
Blood (LSC) radioactivity ([3]; 0.5 h): 1.02 μg equivalent/g
Brain radioactivity ([3]; 0.5 h): 0.04/0.04 μg equivalent/g
Brain radioactivity, fold of blood value ([3]; 0.5 h): 0.04/0.04 fold of blood value
Brown fat radioactivity ([3]; 0.5 h): 0.95 μg equivalent/g
Brown fat radioactivity, fold of blood value ([3]; 0.5 h): 0.93 fold of blood value
Eye radioactivity ([3]; 0.5 h): 0.04/0.04 μg equivalent/g
Eye radioactivity, fold of blood value ([3]; 0.5 h): 0.04/0.04 fold of blood value
Heart radioactivity ([3]; 0.5 h): 4.94 μg equivalent/g
Heart radioactivity, fold of blood value ([3]; 0.5 h): 4.84 fold of blood value
Kidney radioactivity ([3]; 0.5 h): 6.77 μg equivalent/g
Kidney radioactivity, fold of blood value ([3]; 0.5 h): 6.64 fold of blood value
Liver radioactivity ([3]; 0.5 h): 8.44 μg equivalent/g
Liver radioactivity, fold of blood value ([3]; 0.5 h): 8.27 fold of blood value
Lung radioactivity ([3]; 0.5 h): 3.90 μg equivalent/g
Lung radioactivity, fold of blood value ([3]; 0.5 h): 3.82 fold of blood value
Pancreas radioactivity ([3]; 0.5 h): 7.83 μg equivalent/g
Pancreas radioactivity, fold of blood value ([3]; 0.5 h): 7.68 fold of blood value
Pituitary gland radioactivity ([3]; 0.5 h): 7.03 μg equivalent/g
Pituitary gland radioactivity, fold of blood value ([3]; 0.5 h): 6.89 fold of blood value
Salivary gland radioactivity ([3]; 0.5 h): 5.57 μg equivalent/g
Salivary gland radioactivity, fold of blood value ([3]; 0.5 h): 5.46 fold of blood value
Skeletal muscle radioactivity ([3]; 0.5 h): 3.26 μg equivalent/g
Skeletal muscle radioactivity, fold of blood value ([3]; 0.5 h): 3.20 fold of blood value
Spinal cord radioactivity ([3]; 0.5 h): 0.04/0.04 μg equivalent/g
Spinal cord radioactivity, fold of blood value ([3]; 0.5 h): 0.04/0.04 fold of blood value
Spleen radioactivity ([3]; 0.5 h): 3.81 μg equivalent/g
Spleen radioactivity, fold of blood value ([3]; 0.5 h): 3.74 fold of blood value
Stomach wall radioactivity ([3]; 0.5 h): 7.17 μg equivalent/g
Stomach wall radioactivity, fold of blood value ([3]; 0.5 h): 7.03 fold of blood value
Thymus radioactivity ([3]; 0.5 h): 1.28 μg equivalent/g
Thymus radioactivity, fold of blood value ([3]; 0.5 h): 1.25 fold of blood value
Thyroid gland radioactivity ([3]; 0.5 h): 3.85 μg equivalent/g
Thyroid gland radioactivity, fold of blood value ([3]; 0.5 h): 3.77 fold of blood value
Adrenal gland radioactivity ([3]; 2 h): 1.19 μg equivalent/g
Adrenal gland radioactivity, fold of blood value ([3]; 2 h): 2.57 fold of blood value
Blood (LSC) radioactivity ([3]; 2 h): 0.463 μg equivalent/g
Brain radioactivity ([3]; 2 h): 0.02 μg equivalent/g
Brain radioactivity, fold of blood value ([3]; 2 h): 0.04 fold of blood value
Brown fat radioactivity ([3]; 2 h): 0.46 μg equivalent/g
Brown fat radioactivity, fold of blood value ([3]; 2 h): 0.99 fold of blood value
Eye radioactivity ([3]; 2 h): 0.01 μg equivalent/g
